Experimental data from ChEMBL document CHEMBL1146170, “Facile synthesis of substituted thiophenes via Pd/C-mediated sonogashira coupling in water” (2006).

Key:
Conditions in all cases: Homo sapiens
HT-29 = experiment: Growth inhibition of HT29 cells at 100 uM; values are per cent of control
NCI-H460 = experiment: Growth inhibition of NCI-H460 cells at 100 uM; values are per cent of control
LoVo [1] = experiment: Growth inhibition of LoVo cells at 100 uM; values are per cent of control
LoVo [2] = experiment: Growth inhibition of LoVo cells; type: functional
Method in brief: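 LoVo human colon cancer cells were screened by the NCI standard anticancer protocol. Percentage cell growth was read after initial treatment at 100 µM. Follow-up testing used 10, 1.0, 0.1 and 0.01 µM. GI50 was the concentration giving 50% inhibition of cell growth.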

Row | SMILES | growth, % of control at 100 µM (HT-29) | growth, % of control at 100 µM (NCI-H460) | growth, % of control at 100 µM (LoVo [1]) | GI50 (LoVo [2]) | CC50 (LoVo [2]; read-out: LC50 (the source's name))
1 | CC(=O)Nc1ccsc1C#CC(C)(C)O | 90% | 56% | 78% |  | 
2 | Cc1ccc(C#Cc2cccs2)cc1 | 83% | 68% | 83% |  | 
3 | C(#Cc1cccs1)COc1ccccc1 | 63% | 88% | 47% |  | 
4 | CC(C)(O)C#Cc1cccs1 | 95% | 105% | 78% |  | 
5 | O=[N+]([O-])c1ccc(OCC#Cc2cccs2)cc1 | 44% | 48% | 26% | 47.5 µM | 100 µM
